According to ChEMBL document CHEMBL5653631, “A Potent and Selective ULK1 Inhibitor Suppresses Autophagy and Sensitizes Cancer Cells to Nutrient Stress” (iScience, 2018):

Key:
[1] = biological target: Calcium/calmodulin-dependent protein kinase kinase 2 (Homo sapiens) (UniProt Q96RR4); assay: Inhibition of human recombinant CaMKK2 at 40 nM related to control ULK1
Homo sapiens = species on record: Homo sapiens; assay: Inhibition of human recombinant p70S6K at 40 nM related to control ULK1
[2] = biological target: Serine/threonine-protein kinase SIK3 (Homo sapiens) (UniProt Q9Y2K2); assay: Inhibition of human recombinant QSK at 40 nM related to control ULK1
[3] = biological target: NT-3 growth factor receptor (Homo sapiens) (UniProt Q16288); assay: Inhibition of human recombinant TRKC at 40 nM related to control ULK1
[4] = biological target: Protein kinase C beta type (Homo sapiens) (UniProt P05771); assay: Inhibition of human recombinant PKCb at 15 nM in presence of ATP by radiometric assay relative to control
[5] = biological target: Protein-tyrosine kinase 6 (Homo sapiens) (UniProt Q13882); assay: Inhibition of human recombinant BRK at 15 nM related to control ULK1
[6] = biological target: Cyclin-dependent kinase 7 (Homo sapiens) (UniProt P50613); assay: Inhibition of human recombinant CDK7 at 15 nM related to control ULK1
[7] = biological target: RAF proto-oncogene serine/threonine-protein kinase (Homo sapiens) (UniProt P04049); assay: Inhibition of human recombinant RAF1 at 15 nM related to control ULK1
[8] = biological target: Serine/threonine-protein kinase 32C (Homo sapiens) (UniProt Q86UX6); assay: Inhibition of human recombinant YANK3 at 15 nM related to control ULK1
[9] = biological target: RAC-alpha serine/threonine-protein kinase (Homo sapiens) (UniProt P31749); assay: Inhibition of human recombinant AKT1 at 500 nM in presence of ATP by radiometric assay relative to control
Outline: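 Panel of 327 recombinant human kinases in radiometric activity assays, each screened in duplicate at a single inhibitor concentration; percent activity remaining relative to vehicle control, percent inhibition taken as 100 minus activity remaining.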

[10] = biological target: Casein kinase II subunit alpha (Homo sapiens) (UniProt P68400); assay: Inhibition of human recombinant CK2a1 at 500 nM in presence of ATP by radiometric assay relative to control
[11] = biological target: Death-associated protein kinase 2 (Homo sapiens) (UniProt Q9UIK4); assay: Inhibition of human recombinant DAPK2 at 500 nM in presence of ATP by radiometric assay relative to control
[12] = biological target: T1, Serine/threonine-protein kinase haspin (Homo sapiens) (UniProt Q8TF76); assay: Inhibition of human recombinant Haspin at 500 nM in presence of ATP by radiometric assay relative to control
T1 sequence (whole entry): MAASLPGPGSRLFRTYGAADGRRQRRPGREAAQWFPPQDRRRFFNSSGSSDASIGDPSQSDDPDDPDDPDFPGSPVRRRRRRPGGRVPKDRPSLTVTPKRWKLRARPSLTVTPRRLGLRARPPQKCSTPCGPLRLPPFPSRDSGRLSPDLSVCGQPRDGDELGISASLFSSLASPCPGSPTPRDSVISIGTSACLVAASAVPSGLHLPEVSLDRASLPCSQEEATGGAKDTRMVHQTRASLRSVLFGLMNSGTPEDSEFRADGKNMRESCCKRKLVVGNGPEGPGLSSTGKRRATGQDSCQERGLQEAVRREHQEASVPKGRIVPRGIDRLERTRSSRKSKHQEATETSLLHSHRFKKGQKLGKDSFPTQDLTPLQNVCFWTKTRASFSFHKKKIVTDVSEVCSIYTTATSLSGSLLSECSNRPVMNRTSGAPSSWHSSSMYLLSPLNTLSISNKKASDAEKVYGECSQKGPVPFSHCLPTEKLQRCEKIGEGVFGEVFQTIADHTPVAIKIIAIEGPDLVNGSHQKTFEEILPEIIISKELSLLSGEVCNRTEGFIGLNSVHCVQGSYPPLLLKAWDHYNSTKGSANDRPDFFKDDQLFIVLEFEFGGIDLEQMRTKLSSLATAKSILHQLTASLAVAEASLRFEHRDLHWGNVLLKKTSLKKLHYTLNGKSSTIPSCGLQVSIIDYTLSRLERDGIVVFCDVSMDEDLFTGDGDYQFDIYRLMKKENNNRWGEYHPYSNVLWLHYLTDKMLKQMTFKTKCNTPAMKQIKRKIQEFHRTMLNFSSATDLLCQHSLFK

[13] = biological target: Mitogen-activated protein kinase kinase kinase kinase 1 (Homo sapiens) (UniProt Q92918); assay: Inhibition of human recombinant HPK1 at 500 nM in presence of ATP by radiometric assay relative to control
[14] = biological target: T2, Serine/threonine-protein kinase D3 (Homo sapiens) (UniProt O94806); assay: Inhibition of human recombinant PKD3 at 500 nM related to control ULK1
T2 sequence (whole entry): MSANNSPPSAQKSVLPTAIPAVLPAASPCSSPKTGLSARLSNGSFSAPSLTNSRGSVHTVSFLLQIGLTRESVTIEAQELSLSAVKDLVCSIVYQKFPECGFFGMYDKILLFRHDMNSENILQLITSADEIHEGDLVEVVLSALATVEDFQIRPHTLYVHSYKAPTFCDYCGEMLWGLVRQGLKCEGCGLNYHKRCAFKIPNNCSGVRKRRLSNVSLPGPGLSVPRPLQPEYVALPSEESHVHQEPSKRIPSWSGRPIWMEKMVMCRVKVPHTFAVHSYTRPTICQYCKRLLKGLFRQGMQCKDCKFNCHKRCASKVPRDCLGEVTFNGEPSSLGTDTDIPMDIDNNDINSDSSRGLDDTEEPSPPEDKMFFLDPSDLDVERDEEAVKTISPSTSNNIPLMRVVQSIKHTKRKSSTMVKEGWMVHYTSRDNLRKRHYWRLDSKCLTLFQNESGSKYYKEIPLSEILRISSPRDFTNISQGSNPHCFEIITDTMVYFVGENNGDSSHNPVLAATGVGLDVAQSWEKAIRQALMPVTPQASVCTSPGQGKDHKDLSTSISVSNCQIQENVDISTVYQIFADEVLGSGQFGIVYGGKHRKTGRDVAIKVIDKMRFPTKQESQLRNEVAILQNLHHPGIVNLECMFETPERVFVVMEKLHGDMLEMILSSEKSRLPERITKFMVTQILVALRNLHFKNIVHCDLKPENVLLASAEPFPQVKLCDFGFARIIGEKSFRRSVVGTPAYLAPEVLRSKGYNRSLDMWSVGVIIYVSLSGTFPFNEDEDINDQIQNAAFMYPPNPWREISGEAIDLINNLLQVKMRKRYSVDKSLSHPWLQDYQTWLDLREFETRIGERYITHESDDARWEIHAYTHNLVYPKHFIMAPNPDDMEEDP

[15] = biological target: Serine/threonine-protein kinase MAK (Homo sapiens) (UniProt P20794); assay: Inhibition of human recombinant MAK at 500 nM related to control ULK1
Sequence of Serine/threonine-protein kinase MAK (Homo sapiens) (P20794 whole entry, looked up): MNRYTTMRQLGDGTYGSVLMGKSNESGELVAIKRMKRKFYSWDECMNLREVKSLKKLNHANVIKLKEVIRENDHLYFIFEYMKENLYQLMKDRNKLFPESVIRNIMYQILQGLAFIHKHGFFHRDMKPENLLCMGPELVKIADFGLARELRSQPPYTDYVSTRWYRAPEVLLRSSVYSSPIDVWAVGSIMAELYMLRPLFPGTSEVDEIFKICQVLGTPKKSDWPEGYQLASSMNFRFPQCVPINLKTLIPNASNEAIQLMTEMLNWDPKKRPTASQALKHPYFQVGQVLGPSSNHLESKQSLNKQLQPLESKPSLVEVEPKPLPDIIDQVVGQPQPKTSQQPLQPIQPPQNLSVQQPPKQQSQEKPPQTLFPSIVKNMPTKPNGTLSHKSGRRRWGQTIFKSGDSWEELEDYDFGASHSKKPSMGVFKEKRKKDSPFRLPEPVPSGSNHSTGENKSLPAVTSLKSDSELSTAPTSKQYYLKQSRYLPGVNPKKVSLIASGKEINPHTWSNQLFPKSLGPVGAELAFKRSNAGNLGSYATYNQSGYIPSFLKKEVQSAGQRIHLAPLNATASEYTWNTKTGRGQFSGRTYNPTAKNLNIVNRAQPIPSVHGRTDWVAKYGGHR

Sequence of Casein kinase II subunit alpha (Homo sapiens) (P68400 whole entry, looked up): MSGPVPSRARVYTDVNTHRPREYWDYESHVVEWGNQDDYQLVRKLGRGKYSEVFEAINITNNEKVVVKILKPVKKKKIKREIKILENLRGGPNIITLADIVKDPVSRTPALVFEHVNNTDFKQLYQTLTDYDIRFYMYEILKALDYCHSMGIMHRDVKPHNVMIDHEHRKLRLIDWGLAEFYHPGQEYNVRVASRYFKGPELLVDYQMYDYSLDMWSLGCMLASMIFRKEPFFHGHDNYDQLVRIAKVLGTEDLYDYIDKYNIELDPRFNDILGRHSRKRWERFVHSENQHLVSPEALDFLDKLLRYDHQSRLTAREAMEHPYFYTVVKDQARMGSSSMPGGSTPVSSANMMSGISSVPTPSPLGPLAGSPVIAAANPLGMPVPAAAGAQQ
Sequence of Protein-tyrosine kinase 6 (Homo sapiens) (Q13882 whole entry, looked up): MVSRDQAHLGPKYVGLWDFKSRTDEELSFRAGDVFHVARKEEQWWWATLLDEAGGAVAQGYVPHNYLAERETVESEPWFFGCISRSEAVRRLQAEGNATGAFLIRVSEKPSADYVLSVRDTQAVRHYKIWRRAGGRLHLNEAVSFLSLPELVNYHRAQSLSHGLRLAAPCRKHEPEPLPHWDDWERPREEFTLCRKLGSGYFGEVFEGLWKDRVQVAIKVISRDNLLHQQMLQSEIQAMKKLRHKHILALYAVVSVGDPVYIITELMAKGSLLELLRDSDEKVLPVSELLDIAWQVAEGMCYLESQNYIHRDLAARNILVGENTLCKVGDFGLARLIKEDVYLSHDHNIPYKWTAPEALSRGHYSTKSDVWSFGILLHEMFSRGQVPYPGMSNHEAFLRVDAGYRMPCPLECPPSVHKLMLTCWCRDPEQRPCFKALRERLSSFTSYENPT
Sequence of Cyclin-dependent kinase 7 (Homo sapiens) (P50613 whole entry): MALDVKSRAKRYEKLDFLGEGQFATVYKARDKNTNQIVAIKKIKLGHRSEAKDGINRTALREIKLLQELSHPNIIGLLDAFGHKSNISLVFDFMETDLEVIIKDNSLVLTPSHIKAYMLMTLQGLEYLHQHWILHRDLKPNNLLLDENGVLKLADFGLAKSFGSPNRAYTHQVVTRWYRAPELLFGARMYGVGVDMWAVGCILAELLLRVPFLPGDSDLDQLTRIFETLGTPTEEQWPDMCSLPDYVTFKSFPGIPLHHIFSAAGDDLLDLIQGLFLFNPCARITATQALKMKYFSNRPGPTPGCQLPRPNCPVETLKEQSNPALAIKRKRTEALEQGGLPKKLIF
Sequence of Death-associated protein kinase 2 (Homo sapiens) (Q9UIK4 whole entry, looked up): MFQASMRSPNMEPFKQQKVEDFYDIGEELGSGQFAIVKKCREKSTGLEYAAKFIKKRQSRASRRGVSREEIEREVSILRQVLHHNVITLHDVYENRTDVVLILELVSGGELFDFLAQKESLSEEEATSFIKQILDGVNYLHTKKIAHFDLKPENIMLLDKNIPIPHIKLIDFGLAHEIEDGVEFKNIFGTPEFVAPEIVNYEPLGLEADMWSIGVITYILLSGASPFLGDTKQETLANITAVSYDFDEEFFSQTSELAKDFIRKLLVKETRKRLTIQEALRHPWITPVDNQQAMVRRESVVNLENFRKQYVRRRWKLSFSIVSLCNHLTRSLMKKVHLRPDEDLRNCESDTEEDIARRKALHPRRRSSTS
Sequence of RAC-alpha serine/threonine-protein kinase (Homo sapiens) (P31749 whole entry): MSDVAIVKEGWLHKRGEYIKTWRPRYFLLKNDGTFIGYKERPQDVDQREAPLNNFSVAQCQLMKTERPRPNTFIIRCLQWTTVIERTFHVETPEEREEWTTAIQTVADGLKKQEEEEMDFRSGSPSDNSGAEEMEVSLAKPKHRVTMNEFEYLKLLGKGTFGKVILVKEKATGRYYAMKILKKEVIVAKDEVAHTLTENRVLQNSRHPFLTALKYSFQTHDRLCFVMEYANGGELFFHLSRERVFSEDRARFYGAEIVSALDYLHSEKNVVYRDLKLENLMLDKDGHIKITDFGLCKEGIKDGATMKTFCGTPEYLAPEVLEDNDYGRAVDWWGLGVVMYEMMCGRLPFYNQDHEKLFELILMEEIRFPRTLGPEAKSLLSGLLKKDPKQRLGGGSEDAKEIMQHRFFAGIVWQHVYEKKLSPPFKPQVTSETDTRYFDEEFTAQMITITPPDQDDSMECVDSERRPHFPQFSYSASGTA
Sequence of Serine/threonine-protein kinase 32C (Homo sapiens) (Q86UX6 whole entry): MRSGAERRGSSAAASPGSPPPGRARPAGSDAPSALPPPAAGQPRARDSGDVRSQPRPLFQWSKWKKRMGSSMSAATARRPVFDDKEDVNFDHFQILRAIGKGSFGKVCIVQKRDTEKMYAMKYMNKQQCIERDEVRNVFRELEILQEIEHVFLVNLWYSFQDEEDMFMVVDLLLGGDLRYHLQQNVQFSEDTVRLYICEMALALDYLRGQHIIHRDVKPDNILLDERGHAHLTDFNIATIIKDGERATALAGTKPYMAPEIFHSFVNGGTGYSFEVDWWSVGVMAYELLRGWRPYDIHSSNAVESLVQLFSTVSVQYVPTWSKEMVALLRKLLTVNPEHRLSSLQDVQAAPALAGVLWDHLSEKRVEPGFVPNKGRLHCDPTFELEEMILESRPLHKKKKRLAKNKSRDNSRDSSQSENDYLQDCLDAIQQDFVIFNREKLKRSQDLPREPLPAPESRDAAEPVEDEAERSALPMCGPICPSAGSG
Sequence of Serine/threonine-protein kinase SIK3 (Homo sapiens) (Q9Y2K2 whole entry, looked up): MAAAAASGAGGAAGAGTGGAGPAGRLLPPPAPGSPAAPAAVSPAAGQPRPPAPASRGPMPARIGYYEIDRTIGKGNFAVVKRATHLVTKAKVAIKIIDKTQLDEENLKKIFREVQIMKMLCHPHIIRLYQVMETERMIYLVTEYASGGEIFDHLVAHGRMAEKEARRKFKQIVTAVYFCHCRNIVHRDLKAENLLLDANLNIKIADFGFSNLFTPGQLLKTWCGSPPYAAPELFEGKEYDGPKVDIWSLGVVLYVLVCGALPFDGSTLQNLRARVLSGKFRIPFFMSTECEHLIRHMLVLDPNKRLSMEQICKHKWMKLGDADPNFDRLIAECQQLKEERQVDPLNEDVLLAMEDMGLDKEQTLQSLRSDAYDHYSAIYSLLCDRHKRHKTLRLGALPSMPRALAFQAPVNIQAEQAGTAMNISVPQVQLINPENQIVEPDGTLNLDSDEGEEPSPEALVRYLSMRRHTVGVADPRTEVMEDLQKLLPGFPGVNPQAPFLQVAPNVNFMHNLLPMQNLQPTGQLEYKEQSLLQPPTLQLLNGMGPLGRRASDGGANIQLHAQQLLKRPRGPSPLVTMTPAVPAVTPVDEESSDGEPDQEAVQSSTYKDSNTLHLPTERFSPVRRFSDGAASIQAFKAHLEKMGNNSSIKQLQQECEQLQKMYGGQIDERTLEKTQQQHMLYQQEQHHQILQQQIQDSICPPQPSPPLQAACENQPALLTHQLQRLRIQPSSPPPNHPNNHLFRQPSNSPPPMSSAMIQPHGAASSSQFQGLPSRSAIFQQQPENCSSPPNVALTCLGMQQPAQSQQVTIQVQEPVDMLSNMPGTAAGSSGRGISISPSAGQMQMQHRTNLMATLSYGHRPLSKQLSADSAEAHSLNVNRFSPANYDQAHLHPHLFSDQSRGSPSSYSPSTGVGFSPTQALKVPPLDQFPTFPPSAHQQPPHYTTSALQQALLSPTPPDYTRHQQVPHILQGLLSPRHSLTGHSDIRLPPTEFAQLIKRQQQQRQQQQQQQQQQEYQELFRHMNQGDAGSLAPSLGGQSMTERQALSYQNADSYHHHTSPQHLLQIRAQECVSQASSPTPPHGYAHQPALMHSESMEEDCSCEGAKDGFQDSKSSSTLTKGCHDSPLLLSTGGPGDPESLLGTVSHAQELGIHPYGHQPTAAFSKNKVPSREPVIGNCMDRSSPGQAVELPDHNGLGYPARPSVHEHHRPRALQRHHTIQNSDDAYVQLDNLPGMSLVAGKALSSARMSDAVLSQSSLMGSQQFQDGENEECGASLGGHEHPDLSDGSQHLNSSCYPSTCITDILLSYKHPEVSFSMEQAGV

O=C(N[C@@H](C1CC1)C(F)(F)F)c1cc(-c2cnn3cc(-c4ccc(F)cc4)cnc23)cs1
fold change (FC) [1]: 0 | fold change (FC) (Homo sapiens): 0.03 | fold change (FC) [2]: 0.81 | fold change (FC) [3]: 0

CC(C)[C@H](NC(=O)c1cc(-c2cnn3cc(-c4ccc(OCCN5CCCCC5)cc4)cnc23)cs1)C(F)(F)F
inhibition [4]: 0% | fold change (FC) [5]: 0.09 | fold change (FC) [6]: 0.18 | fold change (FC) [7]: 0.09 | fold change (FC) [8]: 0.03

CNC(=O)c1ccccc1Oc1nc(Nc2cc(OC)c(OC)c(OC)c2)ncc1Br
inhibition [9]: 0% | inhibition [10]: 14% | inhibition [11]: 0% | inhibition [12]: 0% | inhibition [13]: 32% | fold change (FC) [14]: 0 | fold change (FC) [15]: 0.49
